Assay results reported in ChEMBL document CHEMBL1123801, “Synthesis and antifungal activity of new 1-vinylimidazoles” (1987).
Converted amounts (≈) assume the structure as drawn.

The molecules below were run on Candida albicans (assay: Minimum inhibitory concentration (MIC) against Candida albicans).
Format: functional
In short: (§1)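 Broth microdilution in Sabouraud's glucose broth. Final inocula 1×10^5 cells/mL for the yeast (C. albicans) and 1×10^5 conidia/mL for the mold (A. fumigatus) and the dermatophyte (T. asteroides). MIC read as the fungistatic end point. Lowest value of duplicated experiments.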

Question: For C=C(c1ccccc1OCCOc1ccc(Cl)cc1)n1ccnc1, which MIC is on record?
Answer: The MIC was 50 µg/mL (≈ 147 µM).

Question: How did the MIC turn out when C=C(c1ccccc1OCc1ccc(CC)cc1)n1ccnc1 was run?
Answer: The MIC was 12.5 µg/mL (≈ 41.1 µM).

Question: How did the MIC turn out when C=C(c1ccccc1OCCC)n1ccnc1 was run?
Answer: Its MIC is 100 µg/mL (≈ 438 µM).

Question: How did the MIC turn out when CC(C)=C(c1ccccc1OCCCOc1ccccc1)n1ccnc1 was run?
Answer: Its MIC is 25 µg/mL (≈ 71.7 µM).

Question: Which MIC does the source give for C=C(c1ccccc1OC(CC)c1ccccc1)n1ccnc1 (configuration not stated) here?
Answer: The MIC was 6.2 µg/mL (≈ 20.4 µM).

Question: C=C(c1cc(Cl)ccc1OCc1ccsc1Cl)n1ccnc1 was tested. Which MIC did it give?
Answer: Its MIC is 25 µg/mL (≈ 71.2 µM).

Question: How did the MIC turn out when CC(C)=C(c1ccccc1OCCCOc1ccc(Cl)cc1)n1ccnc1 was run?
Answer: Its MIC is 12.5 µg/mL (≈ 32.6 µM).

Question: C=C(c1cc(Cl)ccc1OCCc1ccccc1)n1ccnc1 was tested. Which MIC did it give?
Answer: The MIC was 50 µg/mL (≈ 154 µM).

Question: With C=C(c1ccccc1OC(C)c1ccc(OC)cc1)n1ccnc1 (configuration not stated) as the molecule, how does the MIC read?
Answer: Its MIC is 12.5 µg/mL (≈ 39 µM).

Question: C=C(c1cc(Cl)ccc1OC(C)c1ccc(Cl)cc1)n1ccnc1 (configuration not stated) was tested. Which MIC did it give?
Answer: The MIC was 12.5 µg/mL (≈ 34.8 µM).

Question: Which MIC does the source give for C=C(c1ccccc1OCC)n1ccnc1 here?
Answer: The MIC was over 100 µg/mL.

Question: How did the MIC turn out when C=C(c1ccccc1OCCCC)n1ccnc1 was run?
Answer: Its MIC is 25 µg/mL (≈ 103 µM).

Question: Which MIC does the source give for C=C(c1ccccc1OCCCOc1ccc(Cl)cc1)n1ccnc1 here?
Answer: The MIC was 12.5 µg/mL (≈ 35.2 µM).

Question: Which MIC does the source give for C=C(c1cc(Cl)ccc1OCCC)n1ccnc1 here?
Answer: Its MIC is 25 µg/mL (≈ 95.2 µM).

Question: Which MIC does the source give for CCC=C(c1cc(Cl)ccc1OCc1ccccc1)n1ccnc1 here?
Answer: The MIC was 6.2 µg/mL (≈ 18.3 µM).

Question: With C=C(c1ccccc1OCc1ccc(C(C)C)cc1)n1ccnc1 as the molecule, how does the MIC read?
Answer: Its MIC is 25 µg/mL (≈ 78.5 µM).

Question: With CC=C(c1cc(Cl)ccc1OCc1ccc(Cl)cc1)n1ccnc1 as the molecule, how does the MIC read?
Answer: The MIC was 3.1 µg/mL (≈ 8.63 µM).

Question: With C=C(c1ccccc1OCc1ccc(OC)cc1)n1ccnc1 as the molecule, how does the MIC read?
Answer: The MIC was 25 µg/mL (≈ 81.6 µM).

Question: How did the MIC turn out when C=C(c1ccccc1OCCCSc1ccc(Cl)cc1)n1ccnc1 was run?
Answer: Its MIC is 25 µg/mL (≈ 67.4 µM).

Each molecule was assayed on Trichophyton benhamiae (assay: Minimum inhibitory concentration against Trichophyton asteroides).
Format: functional
In short: as §1

Question: With C=C(c1ccccc1OCCOc1ccc(Cl)cc1)n1ccnc1 as the molecule, how does the MIC read?
Answer: The MIC was 0.1 µg/mL (≈ 0.293 µM).

Question: C=C(c1ccccc1OCc1ccc(CC)cc1)n1ccnc1 was tested. Which MIC did it give?
Answer: The MIC was 0.1 µg/mL (≈ 0.329 µM).

Question: Which MIC does the source give for C=C(c1ccccc1OCCC)n1ccnc1 here?
Answer: Its MIC is 0.1 µg/mL (≈ 0.438 µM).

Question: For CC(C)=C(c1ccccc1OCCCOc1ccccc1)n1ccnc1, which MIC is on record?
Answer: The MIC was 3.1 µg/mL (≈ 8.9 µM).

Question: How did the MIC turn out when C=C(c1ccccc1OC(CC)c1ccccc1)n1ccnc1 (configuration not stated) was run?
Answer: Its MIC is 0.1 µg/mL (≈ 0.329 µM).

Question: For C=C(c1cc(Cl)ccc1OCc1ccsc1Cl)n1ccnc1, which MIC is on record?
Answer: The MIC was 0.1 µg/mL (≈ 0.285 µM).

Question: Which MIC does the source give for CC(C)=C(c1ccccc1OCCCOc1ccc(Cl)cc1)n1ccnc1 here?
Answer: Its MIC is 1.6 µg/mL (≈ 4.18 µM).

Question: How did the MIC turn out when C=C(c1cc(Cl)ccc1OCCc1ccccc1)n1ccnc1 was run?
Answer: The MIC was 0.1 µg/mL (≈ 0.308 µM).

Question: How did the MIC turn out when C=C(c1ccccc1OC(C)c1ccc(OC)cc1)n1ccnc1 (configuration not stated) was run?
Answer: The MIC was 0.4 µg/mL (≈ 1.25 µM).

Question: With C=C(c1cc(Cl)ccc1OC(C)c1ccc(Cl)cc1)n1ccnc1 (configuration not stated) as the molecule, how does the MIC read?
Answer: The MIC was 0.1 µg/mL (≈ 0.278 µM).

Question: For C=C(c1ccccc1OCC)n1ccnc1, which MIC is on record?
Answer: Its MIC is 0.4 µg/mL (≈ 1.87 µM).

Question: Which MIC does the source give for C=C(c1ccccc1OCCCC)n1ccnc1 here?
Answer: Its MIC is 50 µg/mL (≈ 206 µM).

Question: How did the MIC turn out when C=C(c1ccccc1OCCCOc1ccc(Cl)cc1)n1ccnc1 was run?
Answer: Its MIC is 0.1 µg/mL (≈ 0.282 µM).

Question: With C=C(c1cc(Cl)ccc1OCCC)n1ccnc1 as the molecule, how does the MIC read?
Answer: The MIC was 0.1 µg/mL (≈ 0.381 µM).

Question: For CCC=C(c1cc(Cl)ccc1OCc1ccccc1)n1ccnc1, which MIC is on record?
Answer: The MIC was 1.6 µg/mL (≈ 4.72 µM).

Question: With C=C(c1ccccc1OCc1ccc(C(C)C)cc1)n1ccnc1 as the molecule, how does the MIC read?
Answer: The MIC was 3.1 µg/mL (≈ 9.74 µM).

Question: With CC=C(c1cc(Cl)ccc1OCc1ccc(Cl)cc1)n1ccnc1 as the molecule, how does the MIC read?
Answer: The MIC was 0.8 µg/mL (≈ 2.23 µM).

Question: How did the MIC turn out when C=C(c1ccccc1OCc1ccc(OC)cc1)n1ccnc1 was run?
Answer: Its MIC is 0.1 µg/mL (≈ 0.326 µM).

Question: For C=C(c1ccccc1OCCCSc1ccc(Cl)cc1)n1ccnc1, which MIC is on record?
Answer: The MIC was 0.1 µg/mL (≈ 0.27 µM).

What follows are molecules tested on Aspergillus fumigatus (assay: Minimum inhibitory concentration (MIC) against Aspergillus fumigatus).
Format: functional
In short: as §1

Question: With C=C(c1ccccc1OCCOc1ccc(Cl)cc1)n1ccnc1 as the molecule, how does the MIC read?
Answer: Its MIC is 1.6 µg/mL (≈ 4.69 µM).

Question: With C=C(c1ccccc1OCc1ccc(CC)cc1)n1ccnc1 as the molecule, how does the MIC read?
Answer: Its MIC is 25 µg/mL (≈ 82.1 µM).

Question: C=C(c1ccccc1OCCC)n1ccnc1 was tested. Which MIC did it give?
Answer: The MIC was 1.6 µg/mL (≈ 7.01 µM).

Question: With CC(C)=C(c1ccccc1OCCCOc1ccccc1)n1ccnc1 as the molecule, how does the MIC read?
Answer: Its MIC is 6.2 µg/mL (≈ 17.8 µM).

Question: C=C(c1ccccc1OC(CC)c1ccccc1)n1ccnc1 (configuration not stated) was tested. Which MIC did it give?
Answer: Its MIC is 3.1 µg/mL (≈ 10.2 µM).

Question: C=C(c1cc(Cl)ccc1OCc1ccsc1Cl)n1ccnc1 was tested. Which MIC did it give?
Answer: The MIC was 6.2 µg/mL (≈ 17.7 µM).

Question: CC(C)=C(c1ccccc1OCCCOc1ccc(Cl)cc1)n1ccnc1 was tested. Which MIC did it give?
Answer: Its MIC is 6.2 µg/mL (≈ 16.2 µM).

Question: How did the MIC turn out when C=C(c1cc(Cl)ccc1OCCc1ccccc1)n1ccnc1 was run?
Answer: The MIC was 6.3 µg/mL (≈ 19.4 µM).

Question: Which MIC does the source give for C=C(c1ccccc1OC(C)c1ccc(OC)cc1)n1ccnc1 (configuration not stated) here?
Answer: Its MIC is 12.5 µg/mL (≈ 39 µM).

Question: How did the MIC turn out when C=C(c1cc(Cl)ccc1OC(C)c1ccc(Cl)cc1)n1ccnc1 (configuration not stated) was run?
Answer: Its MIC is 12.5 µg/mL (≈ 34.8 µM).

Question: Which MIC does the source give for C=C(c1ccccc1OCC)n1ccnc1 here?
Answer: The MIC was 3.1 µg/mL (≈ 14.5 µM).

Question: How did the MIC turn out when C=C(c1ccccc1OCCCC)n1ccnc1 was run?
Answer: Its MIC is 1.6 µg/mL (≈ 6.6 µM).

Question: With C=C(c1ccccc1OCCCOc1ccc(Cl)cc1)n1ccnc1 as the molecule, how does the MIC read?
Answer: The MIC was 12.5 µg/mL (≈ 35.2 µM).

Question: For C=C(c1cc(Cl)ccc1OCCC)n1ccnc1, which MIC is on record?
Answer: Its MIC is 0.8 µg/mL (≈ 3.04 µM).

Question: For CCC=C(c1cc(Cl)ccc1OCc1ccccc1)n1ccnc1, which MIC is on record?
Answer: Its MIC is 1.6 µg/mL (≈ 4.72 µM).

Question: How did the MIC turn out when C=C(c1ccccc1OCc1ccc(C(C)C)cc1)n1ccnc1 was run?
Answer: Its MIC is 3.1 µg/mL (≈ 9.74 µM).

Question: How did the MIC turn out when CC=C(c1cc(Cl)ccc1OCc1ccc(Cl)cc1)n1ccnc1 was run?
Answer: The MIC was 0.8 µg/mL (≈ 2.23 µM).

Question: Which MIC does the source give for C=C(c1ccccc1OCc1ccc(OC)cc1)n1ccnc1 here?
Answer: Its MIC is 6.2 µg/mL (≈ 20.2 µM).

Question: With C=C(c1ccccc1OCCCSc1ccc(Cl)cc1)n1ccnc1 as the molecule, how does the MIC read?
Answer: Its MIC is 3.1 µg/mL (≈ 8.36 µM).
